Where a SMILES comes first, the peptide text is derived from it. [ ]: non-standard residue; d: D form. ξ: configuration not given here. ξAla(9-anthryl) = NC(Cc1c2ccccc2cc2ccccc12)C(=O)O; Dip = N[C@H](C(=O)O)C(c1ccccc1)c1ccccc1; ξBip = NC(Cc1ccc(-c2ccccc2)cc1)C(=O)O; ξDip = NC(C(=O)O)C(c1ccccc1)c1ccccc1; ξ1Nal = NC(Cc1cccc2ccccc12)C(=O)O; ξ2Nal = NC(Cc1ccc2ccccc2c1)C(=O)O; ξOrn = NCCCC(N)C(=O)O; ξDab = NCCC(N)C(=O)O; ξDap = NCC(N)C(=O)O
Experiments:
[1] = Cytotoxicity against human MRC5 cells assessed as inhibition of cell proliferation incubated for 4 hrs by MTT assay; type: toxicity, cell-based
Method in brief: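 MRC-5 human embryonic lung fibroblasts cultured in MEM with 2 mM L-glutamine and 10% FBS, without antibiotics, at 37 °C in humidified 5% CO2. Cultures were tested for mycoplasma. IC50 from three or more independent measurements, given as mean ± SD.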

[2] = Cytotoxicity against mouse AT84 cells assessed as inhibition of cell proliferation incubated for 4 hrs by MTT assay; type: functional, cell-based; details: AT84, 4 h
A20 = assay: Cytotoxicity against mouse A20 lymphoma cells assessed as inhibition of cell proliferation incubated for 4 hrs by MTT assay; type: functional, cell-based; details: A20, 4 h
Method in brief: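 Murine A20 cells cultured in RPMI-1640 with 2 mM L-glutamine, 1.5 g/L sodium bicarbonate, 4.5 g/L glucose, 10 mM HEPES, 1.0 mM sodium pyruvate, 0.05 mM 2-mercaptoethanol and 10% FBS, without antibiotics, at 37 °C, 5% CO2. IC50 from three or more independent measurements, given as mean ± SD.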

[3] = Stability in pooled and cryopreserved human hepatocytes assessed as half life at 1 uM measured for 90 mins by LC-MS/MS analysis; type: ADME, cell-based, Hepatocyte
Method in brief: (§1)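 Pooled cryopreserved rat or human hepatocytes, 0.5 million cells/mL, ~37 °C, peptide at 1 μM initial. Supernatants analysed by LC–MS/MS with peak height referenced to time zero. t1/2 = −0.693/slope of ln concentration vs time. Duplicate experiments. Testosterone, midazolam and 4-methylumbelliferone served as metabolic-competence controls.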

[4] = Stability in pooled and cryopreserved rat hepatocytes assessed as intrinsic clearance measured per 10^6 cells at 1 uM measured for 90 mins by LC-MS/MS analysis; type: ADME, cell-based, Hepatocyte; details: read-out: CLH
Method in brief: (§2)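 Pooled cryopreserved hepatocytes at 0.5 million cells/mL, incubated at about 37 °C with 1 μM initial peptide. Supernatant after centrifugation analysed by LC–MS/MS (MRM) using a D-Trp7,9,10-substance P internal standard. Peak height was referenced to time zero, and t1/2 = −0.693/slope of ln concentration vs time. Clint = 0.693/t1/2 × Vinc per million cells. Testosterone, midazolam and 4-methylumbelliferone were the positive controls. Duplicates; mean of two experiments.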

[5] = Stability in pooled and cryopreserved human hepatocytes assessed as intrinsic clearance measured per 10^6 cells at 1 uM measured for 90 mins by LC-MS/MS analysis; type: ADME, cell-based, Hepatocyte; details: read-out: CLH; method in brief: as §2
[6] = Stability in pooled and cryopreserved rat hepatocytes assessed as half life at 1 uM measured for 90 mins by LC-MS/MS analysis; type: ADME, cell-based, Hepatocyte; method in brief: as §1

| Structure (SMILES) | IC50 at 4 h [1] | IC50 [2] | IC50 (A20) | half-life at 1 µM [3] | hepatocyte CLint at 1 µM [4] | hepatocyte CLint at 1 µM [5] | half-life at 1 µM [6] |
| --- | --- | --- | --- | --- | --- | --- | --- |
| NCCCC[C@H](NC(=O)[C@H](Cc1c[nH]c2ccccc12)NC(=O)[C@H](Cc1c[nH]c2ccccc12)NC(=O)[C@H](CCCCN)NC(=O)[C@H](CCCCN)NC(=O)[C@H](Cc1c[nH]c2ccccc12)NC(=O)C(NC(=O)[C@H](CCCCN)NC(=O)[C@@H](N)CCCCN)C(c1ccccc1)c1ccccc1)C(N)=O (stereo not given in full) (H-KK[ξDip]WKKWWK-NH2) | 488 µM | 36.7 µM | 51.7 µM |  |  |  |  |
| NCCCC[C@H](NC(=O)[C@H](Cc1c[nH]c2ccccc12)NC(=O)[C@H](Cc1c[nH]c2ccccc12)NC(=O)[C@H](CCCCN)NC(=O)[C@H](CCCCN)NC(=O)C(Cc1ccc2ccccc2c1)NC(=O)[C@H](Cc1c[nH]c2ccccc12)NC(=O)[C@H](CCCCN)NC(=O)[C@@H](N)CCCCN)C(N)=O (stereo not given in full) (H-KKW[ξ2Nal]KKWWK-NH2) | 257 µM | 29.3 µM | 26 µM |  |  |  |  |
| Cc1cc(=O)oc2cc(O)ccc12 [HYMECROMONE] |  |  |  | 11 min | 373 µL/min/1e6 cells | 127 µL/min/1e6 cells | 4 min |
| C[C@]12CC[C@H]3[C@@H](CCC4=CC(=O)CC[C@@]43C)[C@@H]1CC[C@@H]2O [TESTOSTERONE] |  |  |  |  | 811 µL/min/1e6 cells | 333 µL/min/1e6 cells |  |
| Cc1ncc2n1-c1ccc(Cl)cc1C(c1ccccc1F)=NC2 [MIDAZOLAM] |  |  |  | > 200 min | 51 µL/min/1e6 cells | < 7 µL/min/1e6 cells | 27 min |
| NCCCC[C@H](NC(=O)C(NC(=O)[C@H](Cc1c[nH]c2ccccc12)NC(=O)[C@H](CCCCN)NC(=O)[C@H](CCCCN)NC(=O)[C@H](Cc1c[nH]c2ccccc12)NC(=O)[C@@H](N)Cc1c[nH]c2ccccc12)C(c1ccccc1)c1ccccc1)C(N)=O (stereo not given in full) (H-WWKKW[ξDip]K-NH2) | 53.2 µM |  | 20.3 µM |  |  |  |  |
| NCC(N)C(=O)NC(CN)C(=O)N[C@@H](Cc1c[nH]c2ccccc12)C(=O)NC(C(=O)NC(CN)C(=O)NC(CN)C(=O)N[C@@H](Cc1c[nH]c2ccccc12)C(=O)N[C@@H](Cc1c[nH]c2ccccc12)C(=O)NC(CN)C(N)=O)C(c1ccccc1)c1ccccc1 (stereo not given in full) (H-[ξDap][ξDap]W[ξDip][ξDap][ξDap]WW[ξDap]-NH2) | 516 µM | 154 µM | 67.7 µM |  |  |  |  |
| NCCCC[C@H](NC(=O)C(NC(=O)[C@H](Cc1c[nH]c2ccccc12)NC(=O)[C@H](CCCCN)NC(=O)[C@H](CCCCN)NC(=O)C(NC(=O)[C@H](Cc1c[nH]c2ccccc12)NC(=O)[C@H](CCCCN)NC(=O)[C@@H](N)CCCCN)C(c1ccccc1)c1ccccc1)C(c1ccccc1)c1ccccc1)C(N)=O (stereo not given in full) (H-KKW[ξDip]KKW[ξDip]K-NH2) | 80 µM | 15 µM | 12 µM |  |  |  |  |
| NCCCC[C@H](NC(=O)[C@H](Cc1c[nH]c2ccccc12)NC(=O)[C@H](Cc1c[nH]c2ccccc12)NC(=O)[C@H](CCCCN)NC(=O)[C@H](CCCCN)NC(=O)[C@@H](NC(=O)[C@H](Cc1c[nH]c2ccccc12)NC(=O)[C@H](CCCCN)NC(=O)[C@@H](N)CCCCN)C(c1ccccc1)c1ccccc1)C(N)=O (H-KKW[Dip]KKWWK-NH2) | > 347 µM | 113 µM | 134 µM |  |  |  |  |
| NCCCC[C@H](NC(=O)[C@H](Cc1c[nH]c2ccccc12)NC(=O)[C@H](Cc1c[nH]c2ccccc12)NC(=O)[C@H](CCCCN)NC(=O)[C@H](CCCCN)NC(=O)C(Cc1cccc2ccccc12)NC(=O)[C@H](Cc1c[nH]c2ccccc12)NC(=O)[C@H](CCCCN)NC(=O)[C@@H](N)CCCCN)C(N)=O (stereo not given in full) (H-KKW[ξ1Nal]KKWWK-NH2) | 238 µM | 26.3 µM | 24 µM |  |  |  |  |
| NCCC(N)C(=O)NC(CCN)C(=O)N[C@@H](Cc1c[nH]c2ccccc12)C(=O)NC(C(=O)NC(CCN)C(=O)NC(CCN)C(=O)N[C@@H](Cc1c[nH]c2ccccc12)C(=O)N[C@@H](Cc1c[nH]c2ccccc12)C(=O)NC(CCN)C(N)=O)C(c1ccccc1)c1ccccc1 (stereo not given in full) (H-[ξDab][ξDab]W[ξDip][ξDab][ξDab]WW[ξDab]-NH2) | 97.7 µM | 14.3 µM | 8.3 µM |  |  |  |  |
| NCCCC[C@H](NC(=O)C(NC(=O)[C@H](Cc1c[nH]c2ccccc12)NC(=O)[C@H](CCCCN)NC(=O)[C@H](CCCCN)NC(=O)[C@H](Cc1c[nH]c2ccccc12)NC(=O)[C@H](Cc1c[nH]c2ccccc12)NC(=O)[C@@H](N)CCCCN)C(c1ccccc1)c1ccccc1)C(N)=O (stereo not given in full) (H-KWWKKW[ξDip]K-NH2) | 43.9 µM |  | 13.5 µM |  |  |  |  |
| NCCCC[C@H](NC(=O)[C@H](Cc1c[nH]c2ccccc12)NC(=O)[C@H](Cc1c[nH]c2ccccc12)NC(=O)[C@H](CCCCN)NC(=O)[C@H](CCCCN)NC(=O)C(Cc1c2ccccc2cc2ccccc12)NC(=O)[C@H](Cc1c[nH]c2ccccc12)NC(=O)[C@H](CCCCN)NC(=O)[C@@H](N)CCCCN)C(N)=O (stereo not given in full) (H-KKW[ξAla(9-anthryl)]KKWWK-NH2) | 40 µM | 11 µM | 9.3 µM |  |  |  |  |
| NCCCC[C@H](NC(=O)C(NC(=O)[C@H](Cc1c[nH]c2ccccc12)NC(=O)[C@H](CCCCN)NC(=O)[C@H](CCCCN)NC(=O)[C@@H](N)Cc1c[nH]c2ccccc12)C(c1ccccc1)c1ccccc1)C(N)=O (stereo not given in full) (H-WKKW[ξDip]K-NH2) | 460 µM |  | 247 µM |  |  |  |  |
| NCCCC[C@H](NC(=O)[C@H](Cc1c[nH]c2ccccc12)NC(=O)[C@H](Cc1c[nH]c2ccccc12)NC(=O)[C@H](CCCCN)NC(=O)[C@H](CCCCN)NC(=O)[C@H](Cc1c[nH]c2ccccc12)NC(=O)[C@H](Cc1c[nH]c2ccccc12)NC(=O)[C@H](CCCCN)NC(=O)[C@@H](N)CCCCN)C(N)=O (H-KKWWKKWWK-NH2) | > 357 µM | 31 µM | 37.3 µM |  |  |  |  |
| NCCCC[C@H](NC(=O)[C@H](Cc1c[nH]c2ccccc12)NC(=O)[C@H](Cc1c[nH]c2ccccc12)NC(=O)[C@H](CCCCN)NC(=O)[C@H](CCCCN)NC(=O)C(Cc1ccc(-c2ccccc2)cc1)NC(=O)[C@H](Cc1c[nH]c2ccccc12)NC(=O)[C@H](CCCCN)NC(=O)[C@@H](N)CCCCN)C(N)=O (stereo not given in full) (H-KKW[ξBip]KKWWK-NH2) | 174 µM | 27.3 µM | 18.7 µM |  |  |  |  |
| NCCCC[C@H](NC(=O)[C@H](Cc1c[nH]c2ccccc12)NC(=O)[C@H](Cc1c[nH]c2ccccc12)NC(=O)[C@H](CCCCN)NC(=O)[C@H](CCCCN)NC(=O)C(NC(=O)[C@H](Cc1c[nH]c2ccccc12)NC(=O)[C@H](CCCCN)NC(=O)[C@@H](N)CCCCN)C(c1ccccc1)c1ccccc1)C(N)=O (stereo not given in full) (H-KKW[ξDip]KKWWK-NH2) | 287 µM | 24.7 µM | 25.7 µM |  |  |  |  |
| NCCCC[C@H](NC(=O)[C@H](Cc1c[nH]c2ccccc12)NC(=O)C(NC(=O)[C@H](CCCCN)NC(=O)[C@H](CCCCN)NC(=O)[C@H](Cc1c[nH]c2ccccc12)NC(=O)[C@H](Cc1c[nH]c2ccccc12)NC(=O)[C@H](CCCCN)NC(=O)[C@@H](N)CCCCN)C(c1ccccc1)c1ccccc1)C(N)=O (stereo not given in full) (H-KKWWKK[ξDip]WK-NH2) | 102 µM | 25.3 µM | 12.3 µM |  |  |  |  |
| NCCCC(N)C(=O)NC(CCCN)C(=O)N[C@@H](Cc1c[nH]c2ccccc12)C(=O)NC(C(=O)NC(CCCN)C(=O)NC(CCCN)C(=O)N[C@@H](Cc1c[nH]c2ccccc12)C(=O)N[C@@H](Cc1c[nH]c2ccccc12)C(=O)NC(CCCN)C(N)=O)C(c1ccccc1)c1ccccc1 (stereo not given in full) (H-[ξOrn][ξOrn]W[ξDip][ξOrn][ξOrn]WW[ξOrn]-NH2) | 323 µM | 23 µM | 21.7 µM |  |  |  |  |
